The nature of assay [1]: Cytotoxicity against human MCF10A cells assessed as cell death at 150 uM incubated for 96 hrs by MTT assay. The assay is classed as functional. The following applies: MCF-10A.
Assay [2] addresses Cathepsin B (Homo sapiens, UniProt P07858). Nature of the assay: Inhibition of recombinant cathepsin B (unknown origin) using Z-Leu-Arg-AMC fluorogenic substrate.
For assay [3], the target named is T1, Ubiquitin carboxyl-terminal hydrolase 17 (Homo sapiens, UniProt Q6R6M4).
T1 sequence (Q6R6M4 whole entry): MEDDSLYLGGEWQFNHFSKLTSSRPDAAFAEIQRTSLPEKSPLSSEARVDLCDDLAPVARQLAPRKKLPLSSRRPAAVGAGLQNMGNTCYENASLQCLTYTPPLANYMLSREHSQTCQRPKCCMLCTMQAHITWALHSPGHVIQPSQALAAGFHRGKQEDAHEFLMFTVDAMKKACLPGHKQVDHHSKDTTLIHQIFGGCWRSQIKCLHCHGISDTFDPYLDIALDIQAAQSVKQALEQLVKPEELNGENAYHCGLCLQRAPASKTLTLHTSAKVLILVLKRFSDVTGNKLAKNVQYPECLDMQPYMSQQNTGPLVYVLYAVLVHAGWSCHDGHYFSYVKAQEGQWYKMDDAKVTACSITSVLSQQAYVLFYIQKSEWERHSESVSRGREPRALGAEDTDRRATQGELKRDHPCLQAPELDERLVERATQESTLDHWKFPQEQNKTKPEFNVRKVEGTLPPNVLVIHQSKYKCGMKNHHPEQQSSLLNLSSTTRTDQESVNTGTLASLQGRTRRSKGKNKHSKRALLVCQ
Description: Inhibition of USP17 in human HEK293T cells using fluorogenic substrate ub-rhodamine110 preincubated for 30 mins followed by substrate addition measured every 4 mins for 1 hr by microplate reader analysis. The assay is classed as cell-based, HEK-293T.

The subject of assay [4] is MCF7. Nature of the assay: Cytotoxicity against human MCF7 cells assessed as cell death at 30 uM incubated for 96 hrs by MTT assay. Type of assay: functional. To be noted: MCF7, 96 h. The method in brief: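 MCF7 breast cancer cells were exposed to compound for 96 h, with DMSO vehicle as the control. Viability was read by MTT assay, n = 6.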
(In general: Formazan colour is commonly taken as a measure of viable cells.)

For assay [5], the target named is T2, Legumain (Homo sapiens, UniProt Q99538).
T2 sequence (Q99538 whole entry): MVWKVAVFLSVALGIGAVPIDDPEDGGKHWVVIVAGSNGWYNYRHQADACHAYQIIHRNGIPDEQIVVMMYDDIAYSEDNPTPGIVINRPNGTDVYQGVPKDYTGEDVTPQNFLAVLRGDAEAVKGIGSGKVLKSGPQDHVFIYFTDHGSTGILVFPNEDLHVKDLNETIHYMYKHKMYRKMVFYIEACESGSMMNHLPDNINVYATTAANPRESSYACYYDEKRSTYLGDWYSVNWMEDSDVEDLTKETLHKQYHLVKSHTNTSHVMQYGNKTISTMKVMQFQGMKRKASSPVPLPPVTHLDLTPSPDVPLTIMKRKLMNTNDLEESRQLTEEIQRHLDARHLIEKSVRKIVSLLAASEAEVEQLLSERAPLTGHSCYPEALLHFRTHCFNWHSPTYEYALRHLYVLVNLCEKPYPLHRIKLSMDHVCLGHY
Nature of the assay: Inhibition of recombinant human legumain using Z-Ala-Ala-Asn-MCA substrate measured every 2 mins for 60 mins by microplate reader analysis.

For assay [6], the target named is Cathepsin S (Homo sapiens, UniProt P25774). Nature of the assay: Inhibition of recombinant cathepsin S (unknown origin) using ZVVR-AMC fluorogenic substrate.
Chain of Cathepsin S (P25774 whole entry): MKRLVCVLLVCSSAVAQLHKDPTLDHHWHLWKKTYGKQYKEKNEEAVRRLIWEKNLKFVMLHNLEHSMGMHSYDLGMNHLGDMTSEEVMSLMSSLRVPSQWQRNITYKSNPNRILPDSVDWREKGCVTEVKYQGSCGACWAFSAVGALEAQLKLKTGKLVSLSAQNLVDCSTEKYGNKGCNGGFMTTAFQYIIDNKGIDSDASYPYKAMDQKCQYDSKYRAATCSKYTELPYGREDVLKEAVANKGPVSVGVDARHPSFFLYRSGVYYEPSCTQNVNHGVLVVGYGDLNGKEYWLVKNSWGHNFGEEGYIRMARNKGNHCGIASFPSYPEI
For assay [7], the target named is T3, Caspase-3 (Homo sapiens, UniProt P42574).
T3 sequence (P42574 whole entry): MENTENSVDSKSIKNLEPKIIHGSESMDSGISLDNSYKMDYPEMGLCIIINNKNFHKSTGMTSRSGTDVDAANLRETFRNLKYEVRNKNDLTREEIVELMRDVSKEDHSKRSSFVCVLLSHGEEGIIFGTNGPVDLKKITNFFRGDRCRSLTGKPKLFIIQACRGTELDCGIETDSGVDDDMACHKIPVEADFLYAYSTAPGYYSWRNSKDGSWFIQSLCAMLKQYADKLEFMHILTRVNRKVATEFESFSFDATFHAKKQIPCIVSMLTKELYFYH
Nature of the assay: Inhibition of recombinant caspase 3 (unknown origin) using DEVD-AFC fluorogenic substrate.

Assay [8] deals with Caspase-8 (Homo sapiens, UniProt Q14790). Nature of the assay: Inhibition of recombinant caspase 8 (unknown origin) using IETD-AFC fluorogenic substrate.
Chain of Caspase-8 (Q14790 217-374 limits assumed): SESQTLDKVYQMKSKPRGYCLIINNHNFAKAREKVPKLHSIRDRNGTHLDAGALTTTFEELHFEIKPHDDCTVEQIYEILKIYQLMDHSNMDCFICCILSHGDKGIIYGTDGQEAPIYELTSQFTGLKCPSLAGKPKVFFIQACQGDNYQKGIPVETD
Chain of Caspase-8 (Q14790 385-479 limits assumed): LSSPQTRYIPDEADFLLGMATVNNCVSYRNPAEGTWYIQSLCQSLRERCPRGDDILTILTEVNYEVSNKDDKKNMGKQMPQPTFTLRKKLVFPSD
Assay [9] has as its target T4, Legumain (Homo sapiens) (UniProt Q99538).
T4 sequence (whole entry): T2 sequence (Q99538 whole entry)
Description: Inhibition of legumain in human MCF7 cells using Z-Ala-Ala-Asn-MCA substrate at 30 uM incubated for 24 hrs by microplate reader analysis. The assay is classed as cell-based. In short, it runs like this:
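MCF7 cells incubated with compound at 37 °C for 24 h. Media then removed, cells washed with assay buffer and lysed. Intracellular legumain activity read in the lysate with fluorogenic substrate. Run in triplicate.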

Assay [10] can be described thus: Antimetastatic activity in human PC3 cells assessed as inhibition of colony formation efficiency at 2.5 uM after 2 weeks by soft agar anchorage-independent growth assay. To be noted: PC-3, 336 h. Type of assay: functional. In short, it runs like this:
(§1)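 Soft agar anchorage-independent colony formation in MCF7 and PC3 cells over 2 weeks. Compound and media refreshed every 4 days. Colonies quantified relative to DMSO vehicle-treated cells. n = 5.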

A short description of assay [11]: Cytotoxicity against human PC3 cells assessed as cell viability at 30 uM incubated for 96 hrs by MTT assay. The assay is classed as functional. To be noted: PC-3, 96 h, read-out: Activity. In short, it runs like this:
(§2)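 MTT viability read-out after 96 h exposure. Compared with DMSO vehicle control. n = 6.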

Assay [12] has as its system T47D. Description: Cytotoxicity against human T47D cells assessed as cell viability at 30 uM incubated for 96 hrs by MTT assay. Type of assay: functional. The following applies: read-out: Activity. In short, it runs like this:
as §2

Assay [13] has as its target T4, Legumain (Homo sapiens). Description: Inhibition of legumain in human MCF7 cells using Z-Ala-Ala-Asn-MCA substrate at 30 uM incubated for 48 hrs by microplate reader analysis. The assay is classed as cell-based.
For assay [14], the system named is MCF7. Description: Antimetastatic activity in human MCF7 cells assessed as inhibition of colony formation efficiency at 5 uM after 2 weeks by soft agar anchorage-independent growth assay. Type of assay: functional. The following applies: MCF7, 336 h. In short, it runs like this: as §1
A short description of assay [15]: Cytotoxicity against human DU145 cells assessed as cell viability at 30 uM incubated for 96 hrs by MTT assay. The assay is classed as functional. The following applies: DU-145, 96 h, read-out: Activity. In short, it runs like this:
as §2

Activity calls are given as the source filed them. No cut-off for these calls is given here.

By mortality is commonly meant the percentage killed. A word on the IC50: it is the concentration at which inhibition is half-maximal. Broadly, the inhibition is the share of the control response that was lost under treatment.

As for `N#C[C@H](CC(N)=O)NC(=O)[C@@H]1CCCN1S(=O)(=O)c1ccc(-c2ccccc2)cc1`, the mortality at 150 µM in assay [1] turned out to be 0%. The IC50 in assay [2] is over 50000 nM; in assay [3], over 50000 nM; in assay [5] it was 12 nM; in [6], over 50000 nM; in assay [7] it was over 50000 nM; in assay [8] it was over 50000 nM. The mortality at 30 µM in assay [4] is 45%. The inhibition in assay [9] turned out to be 47%.
For `N#C[C@H](CC(N)=O)NC(=O)[C@@H]1CCCN1S(=O)(=O)c1ccc(Br)cc1`, in assay [5], the IC50 amounted to 282 nM. In assay [9], the inhibition was 0%.
With `CC(C)c1ccc(-c2ccc(S(=O)(=O)N3CCC[C@H]3C(=O)N[C@H](C#N)CC(N)=O)cc2)cc1`, the IC50 in [5] is 5 nM. The inhibition in assay [9] was found to be 75%.
Taken in the same sequence, the figures for `CCc1ccc(-c2ccc(S(=O)(=O)N3CCC[C@H]3C(=O)N[C@H](C#N)CC(N)=O)cc2)cc1` were 71 nM and 42%.
As for `N#C[C@H](CC(N)=O)NC(=O)[C@@H]1CCCN1S(=O)(=O)c1ccc(-c2ccc(Cl)cc2)cc1`, the IC50 in assay [5] was determined as 45 nM. Moreover, the inhibition in assay [9] is 64%.
Consider `N#C[C@H](CC(N)=O)NC(=O)[C@@H]1CCCN1S(=O)(=O)c1ccc(-c2ccccc2Cl)cc1`, for which the IC50 in assay [5] was found to be 35 nM. Moreover, in assay [9], the inhibition was determined as 29%.
On the same counts, the results for `Cc1ccc(-c2ccc(S(=O)(=O)N3CCC[C@H]3C(=O)N[C@H](C#N)CC(N)=O)cc2)cc1` are 32 nM and 0%.
Taken in the same sequence, the figures for `N#C[C@H](CC(N)=O)NC(=O)[C@@H]1CCCN1S(=O)(=O)c1ccc(Cl)cc1Cl` were 593 nM and 0%.
Taken in the same sequence, the figures for `N#C[C@H](CC(N)=O)NC(=O)[C@@H]1CCCN1S(=O)(=O)c1ccc(Cl)cc1` were 73 nM and 0%.
In the case of `N#C[C@H](CC(N)=O)NC(=O)[C@@H]1CCCN1S(=O)(=O)c1ccc(-c2ccc3c(c2)OCO3)cc1`, the IC50 in [5] was 49 nM. Also, the inhibition in [9] stood at 49%.
On the same counts, the results for `N#Cc1ccc(-c2ccc(S(=O)(=O)N3CCC[C@H]3C(=O)N[C@H](C#N)CC(N)=O)cc2)cc1` are 33 nM and 0%.
In the case of `COc1ccc(-c2ccc(S(=O)(=O)N3CCC[C@H]3C(=O)N[C@H](C#N)CC(N)=O)cc2)cc1`, the mortality at 150 µM in assay [1] is 0%. Also, the IC50 in [2] was over 50000 nM; in [3], over 50000 nM; in assay [5], 6 nM; in assay [6], over 50000 nM; in assay [7] it was over 50000 nM; in assay [8], over 50000 nM. Besides, in assay [4], the mortality at 30 µM was 58%. In assay [9], this molecule gave an inhibition of 90%.
Regarding `COc1ccc(S(=O)(=O)N2CCC[C@H]2C(=O)N[C@H](C#N)CC(N)=O)cc1`, in assay [5], the IC50 was over 10000 nM.
Take `CCOc1ccc(-c2ccc(S(=O)(=O)N3CCC[C@H]3C(=O)N[C@H](C#N)CC(N)=O)cc2)cc1`: the IC50 in [5] was found to be 73 nM. Besides, the inhibition in [9] came out at 90%.
As for `N#C[C@H](CC(N)=O)NC(=O)[C@@H]1CCCN1S(=O)(=O)c1ccc(-c2ccc(C(F)(F)F)cc2)cc1`, the IC50 in assay [5] is 121 nM. This molecule also gave an inhibition in assay [9] of 52%.
Turning to `CC(C)Oc1ccc(-c2ccc(S(=O)(=O)N3CCC[C@H]3C(=O)N[C@H](C#N)CC(N)=O)cc2)cc1`, the IC50 in assay [5] turned out to be 969 nM. In addition, the inhibition in assay [9] was 49%.
Take `N#C[C@H](CC(N)=O)NC(=O)[C@@H]1CCCN1S(=O)(=O)c1ccc(F)cc1`: in assay [5], the IC50 was determined as 269 nM. This molecule had an inhibition in [9] of 0%.
For `CC(C)(C)c1ccc(-c2ccc(S(=O)(=O)N3CCC[C@H]3C(=O)N[C@H](C#N)CC(N)=O)cc2)cc1`, the mortality at 150 µM in assay [1] was determined as 0%. The IC50 was over 50000 nM in assay [2]; over 50000 nM in assay [3]; 71 nM in [5]; over 50000 nM in assay [6]; over 50000 nM in assay [7]; over 50000 nM in assay [8]. In addition, the mortality at 30 µM in [4] amounted to 81%. In addition, the inhibition at 2.5 µM in assay [10] was 50%. Besides, the viability at 30 µM in [11], in [12] and in assay [15] was over 50% throughout. Further, the inhibition result in [13] was “Active”. For the same molecule, the inhibition at 5 µM in assay [14] stood at 50%. The inhibition in assay [9] was found to be 90%.
Turning to `N#C[C@H](CC(N)=O)NC(=O)[C@@H]1CCCN1S(=O)(=O)c1ccc(-c2cccc(F)c2)cc1`, the IC50 in [5] was 47 nM. Also, the inhibition in assay [9] was determined as 42%.
As to `N#C[C@H](CC(N)=O)NC(=O)[C@@H]1CCCN1S(=O)(=O)c1ccc(C(F)(F)F)cc1`, the IC50 in assay [5] is 332 nM. Besides, the inhibition in assay [9] amounted to 0%.
Taken in the same sequence, the figures for `N#C[C@H](CC(N)=O)NC(=O)[C@@H]1CCCN1S(=O)(=O)c1ccc(-c2ccc(F)cc2)cc1` were 33 nM and 40%.

Source of the values: ChEMBL document CHEMBL3739391, “Development of a potent and selective cell penetrant Legumain inhibitor” (Bioorg Med Chem Lett, 2015).
